This passage reports IC50 and Activity results from ChEMBL document CHEMBL3351823, “Synthesis and biological evaluations of new analogs of 2-methoxyestradiol: inhibitors of tubulin and angiogenesis” (Eur J Med Chem, 2014).

Assay [1] in a line: Anticancer activity against human WM35 cells assessed as cell growth inhibition after 5 days by MTT assay. It counts as functional, cell-based. Particulars: WM35, 120 h.
Assay [2] is described as follows: Antiangiogenic activity in BAECs after 18 hrs by extracellular matrix assay. It counts as functional, Bos taurus. To be noted: baec. The method in brief:
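Extracellular matrix thawed at 4 °C, 50 µl per well, set 10 min at 37 °C. Solid wells incubated 30 min with BAECs (30,000 cells/well), then given analogs at the same concentration. IC50 from three experiments run in duplicate.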

For assay [3], the system named is K562. Briefly: Anticancer activity against human K562 cells assessed as cell growth inhibition after 5 days by MTT assay. To be noted: K562, 120 h. In kind it is functional, cell-based. The method in brief:
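Compounds dissolved in DMSO and serially diluted in medium. Equal volume added to cells at about 40,000 cells/ml, set by doubling time. K562 grown in RPMI with 2-mercaptoethanol, L-glutamine and 10% FCS, no antibiotics. Drug-free wells served as control. Growth read on a plate reader; IC50 taken graphically as % of control growth. Three experiments run in duplicate.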
Background: Formazan colour is commonly taken as a measure of viable cells.

Assay [4] deals with Tubulin (Sus scrofa, UniProt P02554+P02550). Briefly: Inhibition of porcine brain tubulin polymerization after 60 mins. The method, boiled down: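 Wells pre-chilled at 4 °C for 30 min. Mixture of Mes buffer pH 6.6 with MgCl2, GTP, tubulin (50 µl of 11 mg/ml in Mes buffer) and test compound in DMSO. Absorbance recorded at 25 °C over 60 min. Change in optical density compared with untreated controls.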

A short description of assay [5]: Anticancer activity against human OVCAR3 cells assessed as cell growth inhibition after 5 days by MTT assay. In kind it is functional, cell-based. To be noted: OVCAR-3, 120 h.
Assay [6] addresses T1, Estrogen receptor (Homo sapiens) (UniProt P03372).
T1 sequence (whole entry): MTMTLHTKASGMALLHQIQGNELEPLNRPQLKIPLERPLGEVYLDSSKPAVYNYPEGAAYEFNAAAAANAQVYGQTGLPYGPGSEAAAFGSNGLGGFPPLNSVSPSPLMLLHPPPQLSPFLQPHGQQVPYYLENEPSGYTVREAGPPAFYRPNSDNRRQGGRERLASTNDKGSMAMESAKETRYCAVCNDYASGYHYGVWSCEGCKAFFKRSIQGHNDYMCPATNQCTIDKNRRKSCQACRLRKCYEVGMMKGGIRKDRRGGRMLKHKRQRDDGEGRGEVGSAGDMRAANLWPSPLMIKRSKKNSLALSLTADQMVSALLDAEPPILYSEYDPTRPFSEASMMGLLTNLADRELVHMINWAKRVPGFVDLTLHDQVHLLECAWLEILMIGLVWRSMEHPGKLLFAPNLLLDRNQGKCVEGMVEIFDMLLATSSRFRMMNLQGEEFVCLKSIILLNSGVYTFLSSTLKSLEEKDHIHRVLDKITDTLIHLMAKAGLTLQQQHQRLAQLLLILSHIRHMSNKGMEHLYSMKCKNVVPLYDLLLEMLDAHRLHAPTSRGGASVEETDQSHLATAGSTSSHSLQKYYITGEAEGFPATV
Put plainly: Agonist activity at estrogen receptor (unknown origin) expressed in rat PC12 cells coexpressing ER-luc at 10 uM after 24 hrs. In kind it is cell-based. To be noted: PC-12. The method in brief:
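PC-12 cells plated at 7 × 10⁴ cells/ml, 37 °C, 5% CO₂; co-transfected with ERE-luc and ER one day after plating (liposome complexes in serum-free DMEM, serum medium restored after 3 h). Treated next day for 24 h; 0.1% DMSO solvent control, 17-β-estradiol positive control. Luciferase read with 1 mM luciferin, normalised to Renilla; 2 independent experiments, n = 3–5.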

Structures are written as SMILES. Active and inactive are the calls of the source. No cut-off for these calls is given here.

With `COc1cc2c(cc1O)CC[C@@H]1[C@@H]2CC[C@]2(C)C(c3cccc4cnccc34)=CC[C@@H]12`, the IC50 (as a rule, the point on the concentration scale where inhibition reaches its midpoint) in assay [1] is 5100 nM; in assay [2] it was 2400 nM; in assay [3] it was 3100 nM; in assay [4] it was 7200 nM; in assay [5] it was 3900 nM.
As for `COc1cc2c(cc1O)CC[C@@H]1[C@@H]2CC[C@]2(C)C(c3cncc4ccccc34)=CC[C@@H]12`, the IC50 in assay [1] was determined as 700 nM; in assay [2], 800 nM; in assay [3] it was 500 nM; in assay [4], 4800 nM; in assay [5], 400 nM. Further, the result in assay [6] was inactive.
Consider `COc1cc2c(cc1O)CC[C@@H]1[C@@H]2CC[C@]2(C)[C@@H](c3ccc4cnccc4c3)CC[C@@H]12`, for which the IC50 in assay [1] turned out to be 900 nM; in assay [2], 600 nM; in assay [3], 700 nM; in assay [4], 2100 nM; in assay [5], 500 nM.
The corresponding values for `COc1cc2c(cc1O)CC[C@@H]1[C@@H]2CC[C@]2(C)[C@@H](c3ccc4ccncc4c3)CC[C@@H]12` are over 10000 nM, 3300 nM, over 10000 nM, over 10000 nM and over 10000 nM.
In the case of `COc1cc2c(cc1O)CC[C@@H]1[C@@H]2CC[C@]2(C)C(c3ccncc3)=CC[C@@H]12`, the IC50 was 1000 nM in assay [1]; 600 nM in assay [2]; 900 nM in assay [3]; 4100 nM in assay [4]; 1200 nM in assay [5].
For `COc1cc2c(cc1O)CC[C@@H]1[C@@H]2CC[C@]2(C)[C@@H](c3cccnc3)CC[C@@H]12`, the IC50 in assay [1] came out at 1900 nM; in assay [2], 5200 nM; in assay [3], 1100 nM; in assay [4], 5100 nM; in assay [5], 800 nM. Moreover, in assay [6], the result was inactive.
In the case of `COc1cc2c(cc1O)CC[C@@H]1[C@@H]2CC[C@]2(C)C(c3ccc4ccncc4c3)=CC[C@@H]12`, the IC50 in assay [1], in assay [2], in assay [3] and in assay [5] was over 10000 nM each time.
Turning to `COc1cc2c(cc1O)CC[C@@H]1[C@@H]2CC[C@]2(C)C(c3cccnc3)=CC[C@@H]12`, the IC50 in assay [1], in assay [2], in assay [3] and in assay [5] was over 10000 nM throughout. Also, the outcome in assay [6] was inactive.
Take `COc1cc2c(cc1O)CC[C@@H]1[C@@H]2CC[C@]2(C)C(c3cccc4ncccc34)=CC[C@@H]12`: the IC50 was found to be 2900 nM in assay [1]; 2000 nM in assay [2]; 1100 nM in assay [3]; 3100 nM in assay [4]; 1200 nM in assay [5].
The matching figures for `COc1cc2c(cc1O)CC[C@@H]1[C@@H]2CC[C@]2(C)[C@@H](O)CC[C@@H]12` [2-METHOXYESTRADIOL]: 2100 nM, 3200 nM, 800 nM, 2200 nM and 1200 nM.
For `COc1cc2c(cc1O)CC[C@@H]1[C@@H]2CC[C@]2(C)[C@@H](c3cccc4c3CCCN4)CC[C@@H]12`, the IC50 in assay [1] worked out at 1900 nM; in assay [2], 3300 nM; in assay [3], 1300 nM; in assay [4], 3700 nM; in assay [5] it was 1500 nM. In addition, the outcome in assay [6] was inactive.
Take `COc1cc2c(cc1O)CC[C@@H]1[C@@H]2CC[C@]2(C)C(c3ccc4cnccc4c3)=CC[C@@H]12`: the IC50 in assay [1] turned out to be 1000 nM; in assay [2], 700 nM; in assay [3] it was 400 nM; in assay [4] it was 2200 nM; in assay [5], 200 nM.
The corresponding values for `COc1cc2c(cc1O)CC[C@@H]1[C@@H]2CC[C@]2(C)[C@@H](c3cccc4cnccc34)CC[C@@H]12` are 4100 nM, 1300 nM, 2100 nM, 8100 nM and 3000 nM.
Regarding `COc1cc2c(cc1O)CC[C@@H]1[C@@H]2CC[C@]2(C)[C@@H](c3cncc4c3CCCC4)CC[C@@H]12`, the IC50 in assay [1] was 900 nM; in assay [2], 1100 nM; in assay [3], 500 nM; in assay [4], 2500 nM; in assay [5], 400 nM. Besides, in assay [6], the result was inactive.
Regarding `COc1cc2c(cc1O)CC[C@@H]1[C@@H]2CC[C@]2(C)C(c3ccccc3)=CC[C@@H]12`, the IC50 in assay [1], in assay [2], in assay [3] and in assay [5] was over 10000 nM each time.
With `COc1cc2c(cc1O)CC[C@@H]1[C@@H]2CC[C@]2(C)[C@@H](c3ccncc3)CC[C@@H]12`, the 50% inhibitory concentration (IC50) came out at 1600 nM in assay [1]; 4200 nM in assay [2]; 1400 nM in assay [3]; 5800 nM in assay [4]; 1000 nM in assay [5].
